The values that follow come from article PMC8359806 (Science translational medicine, 2020).

The subject of assay [1] is lipoprotein lipase (LPL). The assay can be described thus: Ex vivo TG lipolysis. To be noted: human apoC-II-deficient plasma (TG=1711 mg/dL) with added LPL. In kind it is biochemical. In a few lines: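 Human apoC-II-deficient plasma (TG=1711 mg/dL) was spiked with LPL plus test compound at the indicated concentrations or at 10 μM. LPL activity was read as NEFA generation, measured enzymatically. Results are the mean of triplicates ± S.D. (two-way ANOVA, Bonferroni post-test), or N=8 at 10 μM (Mann-Whitney).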

In assay [2] the target is apoC-III (Homo sapiens, UniProt P02656). The class given is biochemical. The settings on record: 33 μM apoC-III added to pooled human HTG plasma (TG=360 mg/dL) with LPL. The gist of the method:
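Pooled human HTG plasma (TG=360 mg/dL) was incubated with LPL and test compound at 0–100 μM (0–0.47 mg/mL), with or without 33 μM apoC-III. Reference conditions were LPL alone and LPL with apoC-III. Lipolysis was read as NEFA generation, measured enzymatically. Results are the mean of triplicates ± S.D. (two-way ANOVA, Bonferroni post-test).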

Sequence of apoC-III (P02656 21-99): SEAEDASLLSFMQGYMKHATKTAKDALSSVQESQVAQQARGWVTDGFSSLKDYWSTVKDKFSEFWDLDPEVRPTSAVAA

As to “TYLPAVDEKLRDLYSKSTAAMSTYTGIFTDQVLSVLKGEE [RCH2]”, the “stimulation of ex vivo lipolysis” value in assay [1] is reported as “only partial activity”. On to “apoC-III: apolipoprotein C-III, inhibits LPL”, for which, in assay [2], the “inhibition of ex vivo lipolysis of TG” value is “approximately 40%”.
